Dynein cargo inh = dynein cargo transport inhibition | 220,000 compounds, 0.47% hits | z-score, hits read low | AID 1381 | 3617.4 mouse cells, GR-EGFP nuclear translocation imaging; test concentration mostly 20 µM; stimulated with dexamethasone, 1 µM; stronger effect = lower value;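 active = plate z-score of nuclear minus cytoplasmic receptor signal below a set negative limit, without overly bright fluorescence or cell loss, cut at about -3.5 in these data, passing the limit was not always enough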;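 also: z-score of nuclear minus cytoplasmic ring GR-EGFP intensity difference per well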
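Schedule: 48 h induction, then 1 h compound, then 30 min agonist, 37 °C. Buffer or medium: tetracycline-free induction medium containing charcoal-stripped FBS. Reagent: 1.0 µM final dexamethasone stimulus. Evaluation: nuclear versus cytoplasmic GR-EGFP signal, averaged per well. Signal: high-content fluorescence imaging after fixation.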
ATG4B inhibitor = blocks human ATG4B protease cleavage of LC3 substrate; inhibition, % at 8.33 µM; ATG4B cleavage of LC3-PLA2, NBD-HPC fluorescence, 1 h; Q9Y4P1; AID 504462; 340,000 compounds, 0.51% hits; in the data active = inhibition above about 40%
MEKK2mut PB1 HTS = signal of MEK5 binding to mutant human MEKK2 PB1 domain. bead flow cytometry, Alexa488-MEK5 binding to MEKK2 mutant. percent response, % at 10 µM. 290,000 compounds, 0.35% hits. AID 1530; in the data active = percent response above about 24%, passing the limit was not always enough
MEKK3 PB1 HTS = modulators (inhibitors or enhancers) of MEK5 binding to human MEKK3 PB1 domain; AID 1529; 290,000 compounds, 1.4% hits; bead-based flow cytometry, Alexa488-MEK5 binding to MEKK3; actives lie on both sides; 0 = blocked by unlabeled MEK5, 100 = vehicle; Q99759; binding response (% of control), % at 10 µM;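 active = binding response more than 3 SD above or below the average of its plate-row segment, actives on both sides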;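 also: Alexa488 bead fluorescence after subtracting the streptavidin-only scavenger bead signal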
Target sequence (Q99759 whole entry, looked up, the tested form may be a part): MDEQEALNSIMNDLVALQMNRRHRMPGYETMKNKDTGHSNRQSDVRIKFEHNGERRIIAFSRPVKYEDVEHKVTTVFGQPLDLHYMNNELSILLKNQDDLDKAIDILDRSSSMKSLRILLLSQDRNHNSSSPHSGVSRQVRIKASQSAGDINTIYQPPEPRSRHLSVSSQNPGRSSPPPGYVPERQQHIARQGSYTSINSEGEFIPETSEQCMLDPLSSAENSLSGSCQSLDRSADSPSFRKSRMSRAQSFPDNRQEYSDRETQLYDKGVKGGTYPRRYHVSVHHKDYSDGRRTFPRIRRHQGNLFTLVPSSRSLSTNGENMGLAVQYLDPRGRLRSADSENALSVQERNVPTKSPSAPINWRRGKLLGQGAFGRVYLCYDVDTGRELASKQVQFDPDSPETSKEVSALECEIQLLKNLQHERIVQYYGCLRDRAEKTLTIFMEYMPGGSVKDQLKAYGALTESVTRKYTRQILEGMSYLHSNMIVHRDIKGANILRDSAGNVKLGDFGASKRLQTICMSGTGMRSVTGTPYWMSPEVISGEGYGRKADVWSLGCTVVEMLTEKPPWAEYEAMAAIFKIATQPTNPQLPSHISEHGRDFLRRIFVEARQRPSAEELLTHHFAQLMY
MEKK2wt PB1 HTS = raises or lowers MEK5 binding to wildtype human MEKK2 PB1 domain; AID 1531; binding response (% of control), % at 10 µM; 290,000 compounds, 1.1% hits; bead flow cytometry, Alexa488-MEK5 binding to MEKK2 WT; actives lie on both sides; in the data active = binding response below about 67% or above about 130%
B2AR ag = human beta-2 adrenergic receptor agonism by FAP | P07550 | 340,000 compounds, 0.43% hits | response, % (concentration not given with the values) | AID 504454 | Am2.2-beta2AR cells, FAP receptor internalization, flow cytometry;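 active = response above a set limit, near 3 SD of response in nonfluorescent compounds, cut at about 42% in these data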
MEKK2wt confirm = raises or lowers MEK5 binding to wildtype human MEKK2, retest. binding response (% of control), % at 10 µM. shares compounds with MEKK3 PB1 HTS. 5,900 compounds, 2.4% hits. bead flow cytometry, Alexa488-MEK5 binding to MEKK2 WT; actives lie on both sides; in the data active = binding response below about 16% or above about 210%; inactive = in between
MEKK2mut confirm = signal of MEK5 binding to mutant human MEKK2, retest; shares compounds with MEKK3 PB1 HTS; percent response, % at 10 µM; bead flow cytometry, Alexa488-MEK5 binding to MEKK2 mutant; 5,900 compounds, 2% hits; AID 1893; in the data active = percent response mostly above about 71%, no sharp cut-off; inactive = mostly below about 38%;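 also: higher means compound restores mutant binding toward wildtype level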
MEKK3-MEK5 inh = MEKK3-MEK5 PB1 inhibition, single concentration confirmation; shares compounds with MEKK3 PB1 HTS; bead flow cytometry, Alexa488-MEK5 binding to MEKK3; stronger effect = lower value; binding response (% of control), % at 10 µM; 5,900 compounds, 1.8% hits; AID 1894;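 active = binding response below 72% of control, or above a set upper limit, though filed actives all read lower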;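 also: 100% = DMSO only wells and 0% = binding blocked by excess unlabeled MEK5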
Starred values were filed as active, the others as inactive; . = no result given; [ ] = remark or other dose. Sampled rows, rich in hits. Any-hit rate of the full collection: about 2.9%.

SMILES | Dynein cargo inh | ATG4B inhibitor | MEKK2mut PB1 HTS | MEKK3 PB1 HTS | MEKK2wt PB1 HTS | B2AR ag | MEKK2wt confirm | MEKK2mut confirm | MEKK3-MEK5 inh
COc1cccc(NC(=S)N2CCN(c3ccc([N+](=O)[O-])cc3)CC2)c1 | 0.335 | -6.1 | -16.0 | 60.0*[inhibitor] | 60.0*[inhibitor] | -16.8 | 99.0 | -2.0 | 100.0
CN(CC(=O)Nc1ccc(F)cc1)C(=O)COc1ccccc1Cc1ccccc1 | . | -2.7 | . | . | . | 3.6 | . | . | .
CN(C)/C=N/c1nc2nccc(-c3ccccc3)n2n1 | 0.362 | -8.0 | -16.0 | 47.0*[inhibitor] | 56.0 | -10.2 | 93.0 | -6.0 | 90.0
COc1ccc(C)cc1S(=O)(=O)N1CCCCCC1 | 0.969 | -6.7 | 26.0 | 129.0* | 112.0 | -0.4 | 99.0 | 6.0 | 102.0
Cc1cccc(NC(=O)CSc2ccc(-c3ccco3)nn2)c1 | 0.452 | -5.5 | 0.0 | 129.0* | 102.0 | -9.6 | 108.0 | 6.0 | 107.0
COc1ccc(CNC(=O)C2CC(c3cccc(OC)c3)=NO2)cc1 (stereo unspecified) | 1.79 | 10.1 | -4.0 | 82.0*[inhibitor] | 89.0 | 19.5 | 103.0 | 0.0 | 102.0
CCc1c(C)nc2cc(-c3ccc(OC)c(OC)c3)nn2c1N1CCCC1 | -0.288 | 15.4 | -28.0 | 2.0*[inhibitor] | -1.0*[inhibitor] | 21.2 | 106.0 | 0.0 | 109.0
CC(C)N(Cc1ccccc1)C(=O)CN1C(=O)NC2(CCOc3ccccc32)C1=O (stereo unspecified) | . | -11.7 | . | . | . | 1.7 | . | . | .
NS(=O)(=O)OCCCc1ccccc1 | . | 4.5 | 0.0 | 102.0 | 107.0 | -2.3 | . | . | .
O=[N+]([O-])c1cc(/C=N/n2c(-c3ccncc3)n[nH]c2=S)ccc1Cl | 0.173 | -10.5 | -8.0 | 113.0 | 106.0 | 2.0 | . | . | .
CCC(C)n1c(SCc2ccccc2)nc2ccsc2c1=O (stereo unspecified) | 0.627 | 6.5 | 1.0 | 151.0* | 108.0 | 15.1 | 96.0 | -1.0 | 97.0
c1ccc(CN2CCC(Nc3nc(-c4ccccc4)nc4ccccc34)CC2)cc1 | 0.193 | 24.4 | 21.0 | 104.0 | 144.0* | 18.9 | 162.0 | 32.0 | 106.0
COc1ccc2nc(N(CCN(C)C)C(=O)c3ccc(C(=O)c4ccccc4)cc3)sc2c1 | . | 14.5 | 24.0* | 108.0 | 146.0* | -0.8 | 148.0 | 18.0 | 102.0
Cc1cc2c(cc1S(=O)(=O)N1CCN(c3cccc(C(F)(F)F)c3)CC1)OCC(=O)N2 | . | 0.8 | -1.0 | 100.0 | 98.0 | -5.0 | . | . | .
CCCC1/C(=N/O)CC(c2ccccc2)NC1c1ccccc1 (stereo unspecified) | -0.387 | -4.4 | -42.0 | 4.0*[inhibitor] | 7.0*[inhibitor] | 14.8 | 101.0 | -3.0 | 101.0
CCCCC1(C(=O)OC)NC(c2ccc(O)cc2)C2C(=O)N(c3ccccc3)C(=O)C21 (stereo unspecified) | . | -16.6 | 1.0 | 108.0 | 108.0 | -7.7 | . | . | .
Nc1nnn(CC(=O)N/N=C/c2ccncc2)n1 | -0.841 | -7.5 | 25.0 | 130.0* | 120.0 | -0.9 | 103.0 | -6.0 | 101.0
CCC(=O)Nc1ccc(-c2nnc(SCC(=O)N3CCCCC3)n2C)cc1 | -0.0751 | -6.4 | -15.0 | 2.0*[inhibitor] | 1.0*[inhibitor] | -7.1 | 103.0 | 1.0 | 108.0
CCOC(=O)c1ccc(-c2ccc(/C=N/NC(=O)CN(c3ccccc3Cl)S(C)(=O)=O)o2)cc1 | -0.381 | -8.0 | 2.0 | 141.0* | 110.0 | 4.7 | 98.0 | -6.0 | 102.0
COc1cc(CC(=O)OCC(=O)NCc2cccs2)cc(OC)c1OC | . | 3.8 | . | . | . | 1.7 | . | . | .
NC1=NC[C@H](CC2CCCCC2)N1CCc1cc(C(F)(F)F)cc(C(F)(F)F)c1 | -5.55 | 18.3 | 25.0* | 111.0 | 156.0* | 15.5 | 127.0 | 4.0 | 97.0
CCCCNS(=O)(=O)c1ccc2nc(SCC(=O)c3ccccc3OC)[nH]c2c1 | -0.512 | 8.5 | -39.0 | 75.0*[inhibitor] | 66.0 | -7.2 | 105.0 | 4.0 | 109.0
O=C(CSc1n[nH]c(=O)n1Cc1ccco1)N1CCOCC1 | -1.01 | -3.5 | -3.0 | 97.0 | 100.0 | 0.1 | . | . | .
O=S(=O)(Nc1cccc(S(=O)(=O)N2CCCCC2)c1)c1ccc(Cl)s1 | . | 3.6 | . | . | . | -0.4 | . | . | .
O=C(O)c1ccc(CN2C(=O)CSC2=S)cc1 | 0.532 | -0.5 | 5.0 | 124.0* | 119.0 | -3.4 | 98.0 | -4.0 | 98.0
SMILES | Dynein cargo inh | ATG4B inhibitor | MEKK2mut PB1 HTS | MEKK3 PB1 HTS | MEKK2wt PB1 HTS | B2AR ag | MEKK2wt confirm | MEKK2mut confirm | MEKK3-MEK5 inh
CCNc1ccccc(-c2ccc3ccccc3n2)c1=O | 0.327 | 8.5 | 1.0 | 120.0 | 104.0 | 5.8 | . | . | .
Cc1nn(C)cc1CNC(=O)c1cccc(Br)c1 | -0.136 | -5.6 | 8.0 | 122.0* | 96.0 | 5.3 | 99.0 | 2.0 | 97.0
NS(=O)(=O)c1ccc(Oc2ccc(S(N)(=O)=O)cc2)cc1 | 1.3 | 11.0 | -1.0 | 120.0 | 105.0 | 1.6 | . | . | .
CCOc1ccccc1NC(C)C(=O)Nc1cc(C(F)(F)F)ccc1N1CCOCC1 (stereo unspecified) | 2.88 | 2.9 | 4.0 | 98.0 | 112.0 | 0.9 | . | . | .
O=C(NCc1ccc(F)cc1)C1CC(=O)N(CCc2ccccc2)C1 (stereo unspecified) | 0.362 | -4.9 | -69.0 | 2.0*[inhibitor] | 3.0*[inhibitor] | -8.0 | 106.0 | 5.0 | 103.0
CCCCC1(C)Cc2ccccc2C(=S)N1 (stereo unspecified) | -0.632 | -7.3 | -16.0 | 2.0*[inhibitor] | 2.0*[inhibitor] | 2.7 | 108.0 | 2.0 | 103.0
O=c1[nH]c2ccc(NC(=S)NCCc3ccccc3)cc2[nH]1 | -0.161 | 1.9 | -13.0 | 41.0*[inhibitor] | 44.0*[inhibitor] | -5.8 | 96.0 | 3.0 | 101.0
Cn1c(=O)c2c(ncn2CC(=O)N2CCN(C(=O)c3ccco3)CC2)n(C)c1=O | -0.706 | -6.4 | -9.0 | 85.0 | 50.0*[inhibitor] | -3.0 | 107.0 | 8.0 | 109.0
CN(C(=O)c1ccc(NC(=O)Cc2ccc(NC(=O)C3CCCN(C(=O)C4CCC4)C3)cc2)cc1)C1CC1 (stereo unspecified) | . | -4.7 | . | . | . | 20.7 | . | . | .
O=C(NNc1nc2cc3c(cc2s1)OCO3)c1cccc(F)c1 | 0.755 | -8.1 | -5.0 | 103.0 | 95.0 | -3.5 | . | . | .
CC(C)(C)c1ccc(C(=O)NCC(=O)OCc2ccc([N+](=O)[O-])cc2)cc1 | 1.26 | -2.9 | 20.0 | 101.0 | 111.0 | 3.9 | . | . | .
O=C(CN1CCC(NC(=O)C2CCCCC2)CC1)Nc1ccccc1 | . | 4.5 | . | . | . | 0.5 | . | . | .
COc1ccc(S(=O)(=O)N2N=C(c3ccc(NS(C)(=O)=O)cc3)CC2c2ccco2)cc1 (stereo unspecified) | 0.176 | -4.6 | 4.0 | 101.0 | 84.0 | -6.0 | . | . | .
